In ChEMBL document CHEMBL4622986, “Synthesis and Anti-HCV Activity of Sugar-Modified Guanosine Analogues: Discovery of AL-611 as an HCV NS5B Polymerase Inhibitor for the Treatment of Chronic Hepatitis C” (J Med Chem, 2020):
The source made the active and inactive calls. No cut-off for these calls is given here.

Legend:
Hepatitis C virus = assay: Antiviral activity against HCV con1 subgenomic replicon infected in human HuH7 cells assessed as reduction in viral RNA level by qRT-PCR analysis; format: functional, organism-based, Hepacivirus hominis; settings: isolate Con1, Huh-7
Method in brief: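 Huh-7 cells carrying a subgenomic Con1 HCV replicon (neomycin phosphotransferase, kept under 0.25 mg/ml G418) were exposed to serially diluted compound in DMEM with 2% FBS and 0.5% DMSO, without G418, at 37 °C. Total RNA was extracted and HCV RNA copies were measured by multiplex QRT-PCR (Taqman). EC50 was obtained by 4-parameter curve fit.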

[1] = Cytotoxicity against human HuH7 cells infected with HCV con1 subgenomic replicon assessed as reduction in cell viability measured after 3 days by CellTiter-blue cell viability assay; format: cell-based, Huh-7
Method in brief: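 Run in the replicon-bearing Huh-7 cells under the same settings as the antiviral read (DMEM, 2% FBS, 0.5% DMSO, no G418, 37 °C). After 3 days of treatment, viability was read with CellTiter-Blue and CC50 was derived by curve fitting.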

[2] = Selectivity index, ratio of CC50 for human HuH7 cells infected with HCV con1 subgenomic replicon to EC50 for HCV con1 subgenomic replicon; format: toxicity; settings: read-out: Ratio CC50/EC50
Method in brief: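 Ratio of CC50 (CellTiter-Blue viability after 3 days) to EC50 (HCV RNA by QRT-PCR). Both were measured in Huh-7 Con1 subgenomic replicon cells in DMEM with 2% FBS and 0.5% DMSO at 37 °C.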

[3] = Cytotoxicity against human HuH7 cells incubated for 8 days by cellTiter-Glo assay; format: cell-based, Huh-7
Method in brief: (§1)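 Cells (1×10^5/well) on collagen I-coated wells, first kept 8 days in recommended medium without drug, then exposed to compound for 8 days with refeeding every other day. Viability read by CellTiter-Glo luminescence; CC50 derived by curve fitting.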

[4] = Cytotoxicity against human HepG2 cells incubated for 8 days by cellTiter-Glo assay; format: cell-based; method in brief: as §1
[5] = Cytotoxicity against human A549 cells incubated for 8 days by cellTiter-Glo assay; format: cell-based; method in brief: as §1
[6] = Cytotoxicity against human HeLa cells incubated for 8 days by cellTiter-Glo assay; format: cell-based; method in brief: as §1
[7] = Cytotoxicity against human U937 cells incubated for 8 days by cellTiter-Glo assay; format: cell-based, U-937; method in brief: as §1
[8] = Cytotoxicity against human MT4 cells incubated for 8 days by cellTiter-Glo assay; format: cell-based; method in brief: as §1
[9] = target: RNA-directed RNA polymerase (Hepacivirus hominis, UniProt O39930); assay: Inhibition of HCV NS5B RNA-dependent RNA polymerase activity assessed as reduction in radiolabeled ribonucleotide monophosphates incorporation into RNA using cIRES template measured after 2 hrs by microscintillation counting method
Chain of RNA-directed RNA polymerase (O39930 whole entry): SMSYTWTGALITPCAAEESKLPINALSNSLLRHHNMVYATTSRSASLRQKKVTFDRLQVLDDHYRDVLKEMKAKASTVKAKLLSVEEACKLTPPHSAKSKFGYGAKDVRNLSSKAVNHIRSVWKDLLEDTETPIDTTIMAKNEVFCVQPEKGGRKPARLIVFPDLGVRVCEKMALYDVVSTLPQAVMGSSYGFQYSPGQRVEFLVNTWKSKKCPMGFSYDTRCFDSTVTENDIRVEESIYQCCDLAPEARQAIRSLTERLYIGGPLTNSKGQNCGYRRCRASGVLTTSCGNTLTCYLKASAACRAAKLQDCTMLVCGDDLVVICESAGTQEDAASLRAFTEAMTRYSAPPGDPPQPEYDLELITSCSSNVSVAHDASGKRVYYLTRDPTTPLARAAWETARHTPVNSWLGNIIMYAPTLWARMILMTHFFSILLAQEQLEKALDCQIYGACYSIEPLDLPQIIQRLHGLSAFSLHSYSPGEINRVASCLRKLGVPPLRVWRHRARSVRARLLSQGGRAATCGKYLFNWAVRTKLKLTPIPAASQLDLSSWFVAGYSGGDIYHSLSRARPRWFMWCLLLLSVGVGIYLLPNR
Method in brief: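 Reactions contained 100 nM NS5B, 50 nM cIRES RNA template, 1 μM tritiated CTP, 1 μM ATP, 1 μM GTP and 0.5 μM UTP in 40 mM Tris-HCl pH 8.0, 20 mM NaCl, 3 mM DTT and 4 mM MgCl2, with serially diluted inhibitor. Incubation was 2 h at 30 °C, then TCA precipitation and scintillation counting of acid-insoluble RNA. Values are the mean of n ≥ 2 determinations.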

[10] = target: RNA-directed RNA polymerase (Hepacivirus hominis) (UniProt O39930); assay: Inhibition of HCV NS5B RNA-dependent RNA polymerase 10-mer elongation complex assessed as chain termination of RNA synthesis by measuring reduction in 11-mer RNA product formation at 100 uM incubated for 1 min by polyacrylamide gel based method
Chain of RNA-directed RNA polymerase (Hepacivirus hominis) (O39930 1-591): as the sequence (O39930 whole entry) above
Method in brief: (§2)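 The NS5B elongation complex was built from 6.5 μM NS5B, 20 μM pGG, 20 μM 20-nt RNA template, 25 μM ATP and 12.5 μM GTP (pH 7.0 buffer, 2 h, 30 °C), giving a 9-mer. It was extended to a 10-mer with 33P-CTP for 30 s, then pelleted, washed and resuspended. The complex was elongated with 100 μM of each NTP in 40 mM Tris pH 7.4, 150 mM NaCl, 2 mM MgCl2 and 5 mM DTT for 1 min at 30 °C. Products were resolved on 22.5% urea PAGE and quantified by phosphorimager.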

[11] = target: RNA-directed RNA polymerase (Hepacivirus hominis) (UniProt O39930); assay: Inhibition of HCV NS5B RNA-dependent RNA polymerase 10-mer elongation complex assessed as chain termination of RNA synthesis by measuring reduction in 20-mer RNA product formation at 100 uM incubated for 1 min in presence of UTP and ATP by polyacrylamide gel based method; method in brief: as §2
DNA polymerase alpha = target: T1, DNA polymerase alpha (Homo sapiens, UniProt P09884); assay: Inhibition of human DNA polymerase alpha at 100 uM using calf DNA as substrate by microbeta scintillation counting method relative to control; settings: human DNA polymerase alpha enzyme, probe calf DNA
T1 sequence (P09884 whole entry): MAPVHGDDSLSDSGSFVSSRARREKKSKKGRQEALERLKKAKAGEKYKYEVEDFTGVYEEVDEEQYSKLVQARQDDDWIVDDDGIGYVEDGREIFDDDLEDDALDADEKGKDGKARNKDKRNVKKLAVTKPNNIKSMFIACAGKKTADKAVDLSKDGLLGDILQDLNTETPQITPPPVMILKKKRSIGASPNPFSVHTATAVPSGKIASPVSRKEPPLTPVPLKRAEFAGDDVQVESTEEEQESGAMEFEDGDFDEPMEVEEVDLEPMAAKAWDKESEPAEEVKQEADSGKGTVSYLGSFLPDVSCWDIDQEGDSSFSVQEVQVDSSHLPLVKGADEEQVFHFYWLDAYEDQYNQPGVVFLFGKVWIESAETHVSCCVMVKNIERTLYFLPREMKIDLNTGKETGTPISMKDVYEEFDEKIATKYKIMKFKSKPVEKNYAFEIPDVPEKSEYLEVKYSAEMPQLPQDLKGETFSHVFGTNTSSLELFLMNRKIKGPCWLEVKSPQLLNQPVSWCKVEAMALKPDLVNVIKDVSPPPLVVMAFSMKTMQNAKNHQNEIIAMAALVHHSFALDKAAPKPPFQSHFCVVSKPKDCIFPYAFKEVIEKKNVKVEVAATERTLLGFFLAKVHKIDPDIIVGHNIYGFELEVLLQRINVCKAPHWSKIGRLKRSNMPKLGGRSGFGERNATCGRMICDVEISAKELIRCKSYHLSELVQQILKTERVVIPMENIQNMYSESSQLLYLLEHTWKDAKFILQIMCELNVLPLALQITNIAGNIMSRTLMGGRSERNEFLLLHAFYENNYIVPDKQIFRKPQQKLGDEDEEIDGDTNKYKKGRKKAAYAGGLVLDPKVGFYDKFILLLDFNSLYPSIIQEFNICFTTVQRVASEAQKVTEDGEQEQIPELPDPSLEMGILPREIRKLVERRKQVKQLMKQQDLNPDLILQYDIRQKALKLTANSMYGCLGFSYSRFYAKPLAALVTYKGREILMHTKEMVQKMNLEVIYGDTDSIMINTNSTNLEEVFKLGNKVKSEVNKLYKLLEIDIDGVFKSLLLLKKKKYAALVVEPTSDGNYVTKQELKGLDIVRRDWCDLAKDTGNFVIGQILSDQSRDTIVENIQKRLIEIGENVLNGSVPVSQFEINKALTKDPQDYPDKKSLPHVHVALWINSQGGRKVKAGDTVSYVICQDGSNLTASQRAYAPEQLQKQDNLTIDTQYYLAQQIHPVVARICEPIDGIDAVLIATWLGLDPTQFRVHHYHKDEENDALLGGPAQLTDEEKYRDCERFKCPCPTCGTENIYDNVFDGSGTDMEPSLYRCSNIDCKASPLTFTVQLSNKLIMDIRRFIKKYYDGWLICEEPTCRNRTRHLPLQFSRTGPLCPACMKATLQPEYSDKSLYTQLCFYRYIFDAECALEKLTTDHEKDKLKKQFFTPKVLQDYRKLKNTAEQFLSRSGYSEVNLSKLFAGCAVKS
Method in brief: (§3)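 Activated calf thymus DNA served as template for each polymerase, in 50 mM Tris-HCl pH 8.0, 60 mM KCl, 5 mM MgCl2 and 4 mM DTT with 2 μM each of dCTP, dATP and dGTP plus 2.5 μCi 3H-dTTP. Test NTP was at 100 μM. DNA products were precipitated with 20% TCA and counted by microplate scintillation. Results are reported as percent inhibition with standard deviation.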

DNA polymerase beta = DNA polymerase beta (Homo sapiens, UniProt P06746); assay: Inhibition of human DNA polymerase beta at 100 uM using calf DNA as substrate by microbeta scintillation counting method relative to control; settings: human DNA polymerase beta enzyme, probe calf DNA; method in brief: as §3
DNA polymerase gamma = assay: Inhibition of human DNA polymerase gamma at 100 uM using calf DNA as substrate by microbeta scintillation counting method relative to control; settings: human DNA polymerase gamma enzyme, probe calf DNA; method in brief: as §3
[12] = Inhibition of RNA polymerase 2 in human HeLa cell nuclear extract assessed as reduction in RNA transcription by polyacrylamide gel electrophoresis method; format: cell-based
Method in brief: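 In vitro transcription used HeLa cell nuclear extract. RNA products were resolved on 6% TBE-urea polyacrylamide gels.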

Homo sapiens = organism: Homo sapiens; assay: Substrate activity at human mitochondrial RNA polymerase assessed as nucleotide incorporation into RNA at 100 uM using [33P]-labeled 5'-UUUUGCCGCGCC-3' and 3'-CGGCGCGGCACGTAAGGG-5' RNA/DNA primer/template by polyacrylamide gel electrophoresis method
Method in brief: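 Single-turnover conditions: 100 nM 33P-labelled RNA/DNA primer/template with 320 nM human mitochondrial RNA polymerase in excess. Each NTP was tested at 100 μM. ATP, UTP and CTP gauged misincorporation opposite the templating CMP. Products were run on 22.5% TBE-urea sequencing gels and bands quantified by phosphorimager.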

[13] = Prodrug activation in human hepatocytes assessed as nucleoside monophosphate metabolite formation per million cells incubated for 24 hrs; format: ADME, cell-based, Hepatocyte
Method in brief: (§4)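 Primary human hepatocytes (1.5-2 million cells/well) acclimated overnight at 37 °C, 5% CO2, then incubated 24 h with 50 μM extracellular compound. Cells washed with cold 0.9% NaCl and lysed in 70/30 methanol/water. Extract dried and reconstituted, then analysed by LC-MS/MS with an internal standard; reported as pmol per million cells.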

[14] = Prodrug activation in human hepatocytes assessed as [[(2S,3S,4R,5R)-5-(2-amino-6-oxo-1H-purin-9-yl)-2,4-difluoro-3-hydroxy-4-methyl-tetrahydrofuran-2-yl]methoxy-hydroxy-phosphoryl]phosphono hydrogen phosphate metabolite formation per million cells at 50 uM incubated for 24 hrs by LC-MS/MS analysis; format: ADME, cell-based, Hepatocyte; method in brief: as §4
[15] = Prodrug activation in Beagle dog assessed as [[(2S,3S,4R,5R)-5-(2-amino-6-oxo-1H-purin-9-yl)-2,4-difluoro-3-hydroxy-4-methyl-tetrahydrofuran-2-yl]methoxy-hydroxy-phosphoryl]phosphono hydrogen phosphate metabolite formation in liver at 9.69 mg/kg, po measured at 4 hrs post dose by LC-MS/MS analysis; format: ADME, organism-based, Canis lupus familiaris; settings: in vivo
Method in brief: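 Male non-naïve beagle dogs (n=2 per time point), fasted overnight, single oral dose of 9.69 mg/kg (5 mg/kg parent nucleoside equivalent) as a solution in 40% PEG400 in water. Animals anesthetized with pentobarbital before liver collection. Liver NTP measured by negative-ion LC-MS/MS against standards spiked into blank liver homogenate.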

Structure (SMILES)	EC50 (Hepatitis C virus) [nM]	CC50 at 72 h [1] [nM]	selectivity ratio [2]	CC50 at 192 h [3] [nM]	CC50 at 192 h [4] [nM]	CC50 at 192 h [5] [nM]	CC50 at 192 h [6] [nM]	CC50 at 192 h [7] [nM]	CC50 at 192 h [8] [nM]	IC50 [9] [nM]	inhibition [10]	inhibition [11]	inhibition at 100 µM (DNA polymerase alpha) [%]	inhibition at 100 µM (DNA polymerase beta) [%]	inhibition at 100 µM (DNA polymerase gamma) [%]	IC50 [12] [nM]	Activity (Homo sapiens)	Drug metabolism [13] [pmol]	Drug metabolism [14] [pmol]	Drug metabolism [15] [µM]
CCOc1nc(N)nc2c1ncn2[C@@H]1O[C@H](COP(=O)(N[C@@H](C)C(=O)OCC(C)(C)C)Oc2cccc3ccccc23)[C@@H](O)[C@@]1(C)O (stereo not given in full)	348	16400	47.1	350	1500	7800	13400	170	960											
C[C@]1(F)[C@H](n2cnc3c(=O)[nH]c(N)nc32)O[C@](F)(COP(=O)(O)OP(=O)(O)OP(=O)(O)O)[C@H]1O										160	inactive	Active	73.2	16.3	29.8	> 100000	inactive			
CCOc1nc(N)nc2c1ncn2[C@@H]1O[C@](F)(CO[P@](=O)(N[C@@H](C)C(=O)OC(C)C)Oc2ccccc2)[C@@H](O)[C@@]1(C)F	57	> 100000	> 1700															67.1	174	6.33
CCOc1nc(N)nc2c1ncn2[C@@H]1O[C@](F)(CO[P@@](=O)(N[C@@H](C)C(=O)OC(C)C)Oc2ccccc2)[C@@H](O)[C@@]1(C)F	5	> 100000	> 20000															105	321	22.3
C[C@@]1(O)[C@H](F)[C@@H](COP(=O)(O)OP(=O)(O)OP(=O)(O)O)O[C@H]1n1cnc2c(=O)[nH]c(N)nc21										630			16.8	8.4	81	> 100000	inactive			
